Laboratory results as given in ChEMBL document CHEMBL1144684, “Evaluation of a series of naphthamides as potent, orally active vascular endothelial growth factor receptor-2 tyrosine kinase inhibitors” (J Med Chem, 2008).
Calls of active or inactive are those of the source. The rule behind the calls is not given here.

Assays:
Mus musculus [1] = test: Cmax in mouse at 10 mg/kg, po; type: ADME, organism-based; design: dose 10 mg/kg, route oral; conditions: in vivo
Outline: (§1)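 Compound given iv and po as single doses; vehicles: mouse iv PEG 400, po OraPlus; dog iv DMSO, po 1% Tween-80/2% HPMC/97% water; cynomolgus iv propylene glycol, po suspension.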

[2] = Clearance in mouse at 2 mg/kg, iv; type: ADME, organism-based; design: dose 2 mg/kg, route intravenous; conditions: in vivo; outline: as §1
[3] = Protein binding in dog plasma; type: ADME, organism-based, Canis lupus familiaris; conditions: read-out: PPB (converted)
Outline: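 Compound spiked into plasma at 5 µg/mL (12.9 µM) from a DMSO stock, incubated 37 °C 15 min, then ultracentrifuged 3 h at 37 °C. Supernatant below lipid layer measured by LC-MS (n = 6) against QC in plasma filtrate; % bound = 1 − (centrifuged concentration / mean QC) × 100.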

[4] = Tmax in dog at 0.5 mg/kg, po; type: ADME, organism-based, Canis lupus familiaris; design: dose 0.5 mg/kg, route oral; conditions: in vivo
Outline: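 Oral suspension dosing; vehicles: mouse 10 mg/kg in OraPlus, dog 0.5 mg/kg in 1% Tween-80/2% HPMC/97% water, cynomolgus monkey 2 mg/kg.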

[5] = Protein binding in cynomolgus monkey plasma; type: ADME, cell-free, Macaca fascicularis; conditions: read-out: PPB (converted)
[6] = Cmax in cynomolgus monkey at 2 mg/kg, po; type: ADME, organism-based, Macaca fascicularis; design: dose 2 mg/kg, route oral; conditions: in vivo; outline: as §1
HT-29 = test: Antitumor activity in human HT29 cells xenografted CD1 nu/nu mouse assessed as inhibition of tumor growth at 3 mg/kg, po qd for 14 days; type: functional; conditions: HT-29, 336 h, read-out: TGI
Outline: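 Female CD-1 nu/nu mice, 4–8 weeks, implanted sc in hind flank with 1 × 10^7 HT29 (DMEM high glucose, 5% FBS) or Calu-6 (RPMI 1640, 10% FBS) cells; treatment began at 13–14 days (~300 mm3). Methanesulfonate salt given po qd in OraPlus for 14 days; caliper volumes twice weekly; n = 10/group; RMANOVA with Scheffé test.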

Mus musculus [7] = test: Cmax in human HT29 cell xenografted CD1 nu/nu mouse at 10 mg/kg, po qd; type: ADME, organism-based, HT-29; design: dose 10 mg/kg, route oral; conditions: in vivo
HUVEC = test: Selectivity of IC50 for VEGF-induced proliferation over IC50 for bFGF-induced proliferation of HUVEC; type: functional, Homo sapiens
Outline: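 HUVECs were seeded at 3000 cells/well in DMEM/10% FBS with pen/strep and cultured for 22 h. They were preincubated 2 h with serially diluted compound, then stimulated with 50 ng/mL VEGF or 20 ng/mL bFGF for 72 h at 37 °C, 5% CO2. Cells were washed, frozen at -70 °C and stained with CyQuant. IC50s came from a four-parameter logistic fit, averaged over ≥2 experiments; the VEGF IC50 was compared against the bFGF IC50.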

[8] = Clearance in Sprague-Dawley rat at 0.5 mg/kg, iv; type: ADME, organism-based; design: dose 0.5 mg/kg, route intravenous; conditions: in vivo
Outline: (§2)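 Male Sprague–Dawley rats dosed iv via femoral vein as DMSO solution (1 or 0.5 mg/kg) or po by gavage as OraPlus suspension (pH 2.0–2.2 with methanesulfonic acid; 10 or 2 mg/kg). Serial jugular blood over 12–24 h; plasma acetonitrile precipitation, LC-MS/MS (MRM) with internal standard; noncompartmental parameters.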

[9] = Cmax in Sprague-Dawley rat at 2 mg/kg, po; type: ADME, organism-based; design: dose 2 mg/kg, route oral; conditions: in vivo; outline: as §2
[10] = Oral bioavailability in Sprague-Dawley rat at 2 mg/kg; type: ADME, organism-based; conditions: in vivo
Outline: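 Male Sprague–Dawley rats dosed iv at 0.5 mg/kg as DMSO solution or po at 2 mg/kg as suspension in 100% OraPlus. Serial jugular blood, plasma LC-MS/MS quantitation, noncompartmental analysis.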

[11] = biological target: Vascular endothelial growth factor receptor 1 (Homo sapiens, UniProt P17948); test: Inhibition of human VEGFR1
[12] = biological target: Tyrosine-protein kinase Lyn (Homo sapiens, UniProt P07948); test: Inhibition of Lyn
Mus musculus [13] = test: Inhibition of VEGF-induced vascular permeability in HEK293 cells over expressing mouse recombinant VEGF implanted in CD1 nu/nu mouse assessed as Matrigel plug at 30 mg/kg, po after 6 hrs; type: functional, organism-based; design: dose 30 mg/kg
Outline: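 HEK293 cells transfected with murine VEGF (or empty vector) were suspended in Matrigel and injected sc into the ventral surface of CD-1 nu/nu mice. At 24 h post-implant, a single oral gavage dose was given as an OraPlus suspension (or vehicle). After 6 h, Evans blue dye was quantified in 1 cm2 of skin over the plug. Plasma was sampled at 6 h; n = 5/group.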

Rattus norvegicus = test: Inhibition of VEGF-induced angiogenesis in VEGF-soaked disk implanted in Sprague-Dawley rat cornea assessed as number of blood vessels intersecting the midpoint between disk and limbus after 7 days; type: functional; conditions: 168 h
[14] = AUC in VEGF-soaked disk implanted in Sprague-Dawley rat; type: ADME, organism-based; conditions: plasma
Liver microsomes [15] = test: Metabolic stability assessed as covalent binding in absence of NADPH in human liver microsomes at 10 uM after 1 hr; type: ADME, Microsome
Outline: (§3)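 14C-labelled compound at 10 µM with human or rat liver microsomes (1 mg/mL) in 0.1 M potassium phosphate pH 7.4, with or without 1 mM NADPH and 1 mM glutathione, 60 min; quenched with ice-cold acetonitrile. Pellet washed with 80% methanol and ethanol/ether, solubilized, protein by BCA, radioactivity by scintillation counting.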

Liver microsomes [16] = test: Metabolic stability assessed as covalent binding in presence of NADPH in rat liver microsomes at 10 uM after 1 hr; type: ADME, Microsome; outline: as §3
Angiopoietin-1 receptor = Angiopoietin-1 receptor (Homo sapiens, UniProt Q02763); test: Inhibition of Tie2
Aurora kinase A = biological target: T1, Aurora kinase A (Homo sapiens, UniProt O14965); test: Inhibition of Aurora A
T1 sequence (O14965 whole entry): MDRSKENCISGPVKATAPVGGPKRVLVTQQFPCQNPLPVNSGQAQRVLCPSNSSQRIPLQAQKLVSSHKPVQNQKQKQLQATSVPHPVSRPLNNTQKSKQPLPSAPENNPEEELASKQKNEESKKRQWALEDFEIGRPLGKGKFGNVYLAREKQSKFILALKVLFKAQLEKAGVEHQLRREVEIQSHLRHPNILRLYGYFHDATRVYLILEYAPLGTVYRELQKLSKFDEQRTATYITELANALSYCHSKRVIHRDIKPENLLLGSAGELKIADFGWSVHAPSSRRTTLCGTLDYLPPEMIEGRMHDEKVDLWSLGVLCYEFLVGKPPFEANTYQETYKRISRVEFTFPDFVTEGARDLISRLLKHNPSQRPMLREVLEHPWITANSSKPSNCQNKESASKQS

Aurora kinase B = Aurora kinase B (Homo sapiens, UniProt Q96GD4); test: Inhibition of Aurora B
[17] = biological target: Tyrosine-protein kinase ABL1 (Homo sapiens, UniProt P00519)
Calu-6 (Homo sapiens) [18] = test: Antitumor activity in human Calu6 cell xenografted CD1 nu/nu mouse assessed as inhibition of tumor growth at 20 mg/kg, po qd for 14 days; conditions: Calu-6, po, 336 h, read-out: TGI
Calu-6 (Homo sapiens) [19] = test: Antitumor activity in human Calu6 cell xenografted CD1 nu/nu mouse assessed as inhibition of tumor growth at 60 mg/kg, po qd for 14 days; conditions: Calu-6, po, 336 h, read-out: TGI

Sequence of Tyrosine-protein kinase Lyn (P07948 whole entry): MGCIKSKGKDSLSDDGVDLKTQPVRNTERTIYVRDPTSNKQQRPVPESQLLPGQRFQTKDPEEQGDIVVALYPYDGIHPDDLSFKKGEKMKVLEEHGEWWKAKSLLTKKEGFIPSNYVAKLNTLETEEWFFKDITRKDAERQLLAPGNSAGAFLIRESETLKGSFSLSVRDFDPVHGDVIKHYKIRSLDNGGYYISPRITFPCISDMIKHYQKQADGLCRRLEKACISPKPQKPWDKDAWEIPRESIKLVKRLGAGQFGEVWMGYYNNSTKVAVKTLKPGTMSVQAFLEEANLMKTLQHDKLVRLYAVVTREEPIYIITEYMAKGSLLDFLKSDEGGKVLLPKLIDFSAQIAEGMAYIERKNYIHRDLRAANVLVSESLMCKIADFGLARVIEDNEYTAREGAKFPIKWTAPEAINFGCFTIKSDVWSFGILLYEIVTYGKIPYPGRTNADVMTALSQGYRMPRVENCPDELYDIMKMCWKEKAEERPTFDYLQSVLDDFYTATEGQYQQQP
Sequence of Aurora kinase B (Q96GD4 whole entry): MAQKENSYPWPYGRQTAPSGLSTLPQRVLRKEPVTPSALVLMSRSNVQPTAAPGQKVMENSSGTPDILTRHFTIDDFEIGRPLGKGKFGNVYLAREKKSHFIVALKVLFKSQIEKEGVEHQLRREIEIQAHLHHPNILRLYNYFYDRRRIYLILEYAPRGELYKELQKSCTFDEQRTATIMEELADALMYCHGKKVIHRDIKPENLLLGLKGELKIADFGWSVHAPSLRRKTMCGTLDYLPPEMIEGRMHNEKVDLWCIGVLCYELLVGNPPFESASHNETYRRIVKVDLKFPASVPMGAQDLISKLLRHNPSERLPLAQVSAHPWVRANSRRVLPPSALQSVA
Sequence of Vascular endothelial growth factor receptor 1 (P17948 whole entry): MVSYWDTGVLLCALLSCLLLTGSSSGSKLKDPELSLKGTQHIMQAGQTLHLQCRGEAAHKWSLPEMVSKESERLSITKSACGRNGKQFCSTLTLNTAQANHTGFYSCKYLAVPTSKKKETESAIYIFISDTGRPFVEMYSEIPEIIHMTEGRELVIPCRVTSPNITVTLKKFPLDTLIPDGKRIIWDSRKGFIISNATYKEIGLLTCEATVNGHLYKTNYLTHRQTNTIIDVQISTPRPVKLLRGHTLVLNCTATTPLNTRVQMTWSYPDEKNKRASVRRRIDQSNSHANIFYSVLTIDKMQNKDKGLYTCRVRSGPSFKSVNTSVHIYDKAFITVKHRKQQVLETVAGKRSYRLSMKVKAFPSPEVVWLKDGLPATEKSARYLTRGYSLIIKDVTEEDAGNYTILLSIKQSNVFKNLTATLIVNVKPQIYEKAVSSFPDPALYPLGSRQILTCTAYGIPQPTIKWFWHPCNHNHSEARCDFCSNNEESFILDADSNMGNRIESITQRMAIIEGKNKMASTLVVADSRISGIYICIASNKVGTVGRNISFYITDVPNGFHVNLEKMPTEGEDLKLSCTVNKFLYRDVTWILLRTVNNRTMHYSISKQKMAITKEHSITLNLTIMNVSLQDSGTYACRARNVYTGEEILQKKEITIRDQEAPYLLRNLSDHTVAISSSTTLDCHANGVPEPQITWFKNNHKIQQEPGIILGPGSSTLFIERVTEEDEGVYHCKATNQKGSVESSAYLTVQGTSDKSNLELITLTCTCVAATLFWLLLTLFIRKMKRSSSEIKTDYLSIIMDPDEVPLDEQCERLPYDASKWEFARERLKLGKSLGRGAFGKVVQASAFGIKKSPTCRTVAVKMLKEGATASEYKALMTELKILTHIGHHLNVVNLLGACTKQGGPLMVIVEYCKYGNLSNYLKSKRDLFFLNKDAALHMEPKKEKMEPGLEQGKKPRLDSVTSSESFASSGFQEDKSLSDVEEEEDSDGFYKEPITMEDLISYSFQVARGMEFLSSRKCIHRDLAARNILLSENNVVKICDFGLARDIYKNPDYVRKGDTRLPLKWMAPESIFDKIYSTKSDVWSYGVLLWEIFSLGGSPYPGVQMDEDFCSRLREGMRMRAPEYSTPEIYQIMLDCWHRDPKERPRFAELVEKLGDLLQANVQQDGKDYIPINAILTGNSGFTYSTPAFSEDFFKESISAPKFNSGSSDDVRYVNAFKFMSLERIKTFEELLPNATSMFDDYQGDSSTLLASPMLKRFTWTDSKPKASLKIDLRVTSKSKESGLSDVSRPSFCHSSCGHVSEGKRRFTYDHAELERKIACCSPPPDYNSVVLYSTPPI
Sequence of Tyrosine-protein kinase ABL1 (P00519 whole entry): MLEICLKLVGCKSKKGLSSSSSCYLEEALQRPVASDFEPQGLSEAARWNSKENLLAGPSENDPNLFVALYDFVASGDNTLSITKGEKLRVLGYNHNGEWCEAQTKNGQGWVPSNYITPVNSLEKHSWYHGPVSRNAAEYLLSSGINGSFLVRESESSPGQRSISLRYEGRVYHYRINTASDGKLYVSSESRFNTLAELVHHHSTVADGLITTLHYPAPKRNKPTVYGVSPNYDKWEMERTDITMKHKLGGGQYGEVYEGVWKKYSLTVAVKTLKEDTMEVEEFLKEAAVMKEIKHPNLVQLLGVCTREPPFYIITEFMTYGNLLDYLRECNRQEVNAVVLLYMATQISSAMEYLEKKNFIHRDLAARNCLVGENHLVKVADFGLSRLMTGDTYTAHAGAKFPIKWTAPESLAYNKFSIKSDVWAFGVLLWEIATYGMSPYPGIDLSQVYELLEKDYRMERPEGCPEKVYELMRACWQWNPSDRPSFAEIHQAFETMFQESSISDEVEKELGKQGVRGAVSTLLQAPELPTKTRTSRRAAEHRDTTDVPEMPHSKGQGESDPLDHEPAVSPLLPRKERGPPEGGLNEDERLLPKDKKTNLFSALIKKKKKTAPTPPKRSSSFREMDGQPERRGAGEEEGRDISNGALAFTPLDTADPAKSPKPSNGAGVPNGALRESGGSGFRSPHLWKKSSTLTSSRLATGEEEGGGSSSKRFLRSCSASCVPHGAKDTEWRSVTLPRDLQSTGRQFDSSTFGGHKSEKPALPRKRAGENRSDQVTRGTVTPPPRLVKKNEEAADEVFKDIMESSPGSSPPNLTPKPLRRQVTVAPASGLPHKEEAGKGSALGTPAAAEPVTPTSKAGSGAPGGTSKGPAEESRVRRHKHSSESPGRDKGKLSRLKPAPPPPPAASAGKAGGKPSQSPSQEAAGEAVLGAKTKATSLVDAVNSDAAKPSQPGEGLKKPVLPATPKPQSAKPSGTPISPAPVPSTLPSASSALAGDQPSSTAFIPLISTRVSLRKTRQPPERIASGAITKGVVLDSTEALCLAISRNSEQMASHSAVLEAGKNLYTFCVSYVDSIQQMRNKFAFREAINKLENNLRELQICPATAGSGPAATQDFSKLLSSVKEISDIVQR
Sequence of Angiopoietin-1 receptor (Q02763 whole entry): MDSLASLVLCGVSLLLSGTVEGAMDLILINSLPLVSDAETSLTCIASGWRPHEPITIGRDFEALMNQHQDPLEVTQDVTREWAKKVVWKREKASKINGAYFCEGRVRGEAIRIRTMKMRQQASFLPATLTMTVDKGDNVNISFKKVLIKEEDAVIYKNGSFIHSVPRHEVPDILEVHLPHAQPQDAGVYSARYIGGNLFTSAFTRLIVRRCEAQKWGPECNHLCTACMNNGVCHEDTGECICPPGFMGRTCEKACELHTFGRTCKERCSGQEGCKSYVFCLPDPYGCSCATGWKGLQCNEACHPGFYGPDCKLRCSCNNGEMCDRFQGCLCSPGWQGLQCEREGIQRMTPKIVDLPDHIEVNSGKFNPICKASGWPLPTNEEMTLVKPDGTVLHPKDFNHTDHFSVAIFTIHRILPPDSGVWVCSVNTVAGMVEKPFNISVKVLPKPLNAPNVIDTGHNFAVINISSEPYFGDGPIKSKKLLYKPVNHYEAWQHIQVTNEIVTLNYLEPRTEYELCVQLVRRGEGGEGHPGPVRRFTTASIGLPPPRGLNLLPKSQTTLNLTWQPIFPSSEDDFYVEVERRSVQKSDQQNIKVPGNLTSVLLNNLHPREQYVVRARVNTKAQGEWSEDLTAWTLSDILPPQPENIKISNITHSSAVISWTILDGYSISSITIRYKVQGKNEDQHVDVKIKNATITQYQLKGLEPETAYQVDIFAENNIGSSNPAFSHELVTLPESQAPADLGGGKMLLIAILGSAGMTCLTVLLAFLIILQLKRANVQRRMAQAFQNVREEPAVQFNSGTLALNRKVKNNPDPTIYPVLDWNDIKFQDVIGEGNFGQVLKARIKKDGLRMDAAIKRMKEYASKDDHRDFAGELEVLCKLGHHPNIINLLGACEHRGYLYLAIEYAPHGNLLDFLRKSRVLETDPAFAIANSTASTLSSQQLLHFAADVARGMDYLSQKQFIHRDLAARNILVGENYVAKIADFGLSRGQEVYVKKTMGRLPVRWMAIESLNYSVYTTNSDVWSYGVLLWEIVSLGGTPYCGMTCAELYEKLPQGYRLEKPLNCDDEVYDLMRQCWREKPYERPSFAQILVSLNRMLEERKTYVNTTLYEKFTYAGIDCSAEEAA

COc1cc2nccc(Oc3ccc4c(C(N)=O)cccc4c3)c2cc1OC
Cmax (Mus musculus [1]): 890 ng/mL | clearance [2]: 42.4 mL/min/kg | fraction unbound [3]: 0.038 | Tmax [4]: 45 min | fraction unbound [5]: 0.008 | Cmax [6]: 1050 ng/mL | inhibition in vivo at 3 mg/kg (HT-29): 51% | Cmax (Mus musculus [7]): 1300 nM | Selectivity ratio (HUVEC): >100 | clearance [8]: 3.73 mL/min/kg | Cmax [9]: 1690 ng/mL | bioavailability [10]: 96% | Activity [11]: Active | IC50 [12]: 88 nM | Cp (Mus musculus [13]): 2.3 µM | ED50 (Rattus norvegicus): 0.04 mg/kg | AUC [14]: 0.48 µM·h | Stability (Liver microsomes [15]): 14 pmol/mg/h | Stability (Liver microsomes [16]): 39 pmol/mg/h | IC50 (Angiopoietin-1 receptor): 25 µM | IC50 (Aurora kinase A): 5 µM | IC50 (Aurora kinase B): 220 nM | IC50 [17]: 110 nM | inhibition in vivo at 20 mg/kg (Calu-6 (Homo sapiens) [18]): 85% | inhibition in vivo at 60 mg/kg (Calu-6 (Homo sapiens) [19]): 88%
